How the values were obtained:
[1] = Cmax in chimeric mouse transplanted with human hepatocytes at 3 mg/kg, po; type: ADME, organism-based, Hepatocyte; design: dose 3 mg/kg, route oral
Outline: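 Single 3 mg/kg oral dose of compound in 50% PEG400 with equimolar HCl in saline to h-PXB or r-PXB mice (n=3~4). Orbital-vein blood (heparinized) taken over 0–6 hr; plasma stored at -30°C and assayed by LC/MS/MS. Non-compartmental analysis: Cmax from observed values, AUC by trapezoidal rule extrapolated to infinity, CLoral = Dose/AUCpo.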

[2] = Half life in rat at 3 mg/kg, iv; type: ADME, organism-based; design: dose 3 mg/kg, route intravenous; conditions: in vivo
[3] = Half life in chimeric mouse transplanted with rat hepatocytes at 3 mg/kg, iv; type: ADME, organism-based, Hepatocyte; design: dose 3 mg/kg, route intravenous
Outline: (§1)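 Single 3 mg/kg intravenous dose in 10% DMSO, 10% PEG400 with equimolar HCl in saline to h-PXB or r-PXB mice (n=3~4). Orbital-vein plasma collected over 0–6 hr and measured by LC/MS/MS. Non-compartmental analysis; AUC by trapezoidal rule extrapolated to infinity; CLt = Dose/AUCiv.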

[4] = Total clearance in chimeric mouse transplanted with rat hepatocytes at 3 mg/kg, iv; type: ADME, organism-based, Hepatocyte; design: dose 3 mg/kg, route intravenous; conditions: read-out: CLH; outline: as §1
[5] = Total clearance in chimeric mouse transplanted with human hepatocytes at 3 mg/kg, iv; type: ADME, organism-based, Hepatocyte; design: dose 3 mg/kg, route intravenous; outline: as §1
[6] = Half life in chimeric mouse transplanted with human hepatocytes at 3 mg/kg, iv; type: ADME, organism-based, Hepatocyte; design: dose 3 mg/kg, route intravenous; outline: as §1
[7] = Intrinsic clearance in hepatocytes isolated from chimeric mouse transplanted with rat hepatocytes assessed as per million cells at 10 uM after 2 hrs by LC/MS/MS analysis; type: ADME, cell-based, Hepatocyte; conditions: read-out: CLH
Outline: (§2)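 Fresh hepatocytes from h-PXB mice (mouse cells removed with 66Z rat IgG and anti-rat IgG magnetic beads) or r-PXB mice, 1×10^6 cells/mL in serum-free Krebs-Henseleit buffer. Incubated with 10 μM compound (0.5% acetonitrile) at 37°C under 5% CO₂/95% O₂ with shaking, sampled 0–2 hr. Quenched with acetonitrile, analysed by LC/MS/MS, n=3. CLint derived from first-order depletion rate constant.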

[8] = Intrinsic clearance in hepatocytes isolated from chimeric mouse transplanted with human hepatocytes assessed as per million cells at 10 uM after 2 hrs by LC/MS/MS analysis; type: ADME, cell-based, Hepatocyte; conditions: read-out: CLH; outline: as §2
[9] = Drug excretion in feces of chimeric mouse transplanted with rat hepatocytes at 3 mg/kg, iv as single dose; type: ADME, organism-based, Hepatocyte; design: dose 3 mg/kg, route intravenous; conditions: read-out: Drug excretion
Outline: (§3)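 After a 3 mg/kg i.v. dose, pooled urine and feces were collected from metabolic cages over 0–24 hr (n=3). Samples were homogenized in 10 volumes of water, mixed with acetonitrile and analysed by UPLC (UV 254 nm) and LC/MS/MS. Excretion expressed as % of dose.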

[10] = Drug excretion in urine of chimeric mouse transplanted with rat hepatocytes at 3 mg/kg, iv as single dose; type: ADME, organism-based, Hepatocyte; design: dose 3 mg/kg, route intravenous; conditions: read-out: Drug excretion; outline: as §3
Mus musculus [11] = assay: Drug metabolism in plasma of chimeric mouse transplanted with rat hepatocytes at 3 mg/kg, iv as single dose; type: ADME, organism-based, Hepatocyte; design: dose 3 mg/kg, route intravenous
Outline: (§4)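 Pooled plasma from h-PXB or r-PXB mice after a 3 mg/kg i.v. dose was mixed with an equal volume of acetonitrile and centrifuged. Metabolites were profiled by C18 UPLC with ammonium formate/acetonitrile gradient, UV 254 nm, and Orbitrap MS/MS. Scored as detected or not detected.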

aldehyde oxidase [12] = target: T1, aldehyde oxidase (Rattus norvegicus, UniProt Q9Z0U5); assay: Activity of aldehyde oxidase in hepatocytes isolated from chimeric mouse transplanted with rat hepatocytes assessed as enzyme-mediated drug metabolism measured as compound remaining at 10 uM after 2 hrs by LC/MS/MS analysis; type: ADME, cell-based, Hepatocyte; conditions: read-out: Stability; outline: as §2
T1 sequence (Q9Z0U5 whole entry): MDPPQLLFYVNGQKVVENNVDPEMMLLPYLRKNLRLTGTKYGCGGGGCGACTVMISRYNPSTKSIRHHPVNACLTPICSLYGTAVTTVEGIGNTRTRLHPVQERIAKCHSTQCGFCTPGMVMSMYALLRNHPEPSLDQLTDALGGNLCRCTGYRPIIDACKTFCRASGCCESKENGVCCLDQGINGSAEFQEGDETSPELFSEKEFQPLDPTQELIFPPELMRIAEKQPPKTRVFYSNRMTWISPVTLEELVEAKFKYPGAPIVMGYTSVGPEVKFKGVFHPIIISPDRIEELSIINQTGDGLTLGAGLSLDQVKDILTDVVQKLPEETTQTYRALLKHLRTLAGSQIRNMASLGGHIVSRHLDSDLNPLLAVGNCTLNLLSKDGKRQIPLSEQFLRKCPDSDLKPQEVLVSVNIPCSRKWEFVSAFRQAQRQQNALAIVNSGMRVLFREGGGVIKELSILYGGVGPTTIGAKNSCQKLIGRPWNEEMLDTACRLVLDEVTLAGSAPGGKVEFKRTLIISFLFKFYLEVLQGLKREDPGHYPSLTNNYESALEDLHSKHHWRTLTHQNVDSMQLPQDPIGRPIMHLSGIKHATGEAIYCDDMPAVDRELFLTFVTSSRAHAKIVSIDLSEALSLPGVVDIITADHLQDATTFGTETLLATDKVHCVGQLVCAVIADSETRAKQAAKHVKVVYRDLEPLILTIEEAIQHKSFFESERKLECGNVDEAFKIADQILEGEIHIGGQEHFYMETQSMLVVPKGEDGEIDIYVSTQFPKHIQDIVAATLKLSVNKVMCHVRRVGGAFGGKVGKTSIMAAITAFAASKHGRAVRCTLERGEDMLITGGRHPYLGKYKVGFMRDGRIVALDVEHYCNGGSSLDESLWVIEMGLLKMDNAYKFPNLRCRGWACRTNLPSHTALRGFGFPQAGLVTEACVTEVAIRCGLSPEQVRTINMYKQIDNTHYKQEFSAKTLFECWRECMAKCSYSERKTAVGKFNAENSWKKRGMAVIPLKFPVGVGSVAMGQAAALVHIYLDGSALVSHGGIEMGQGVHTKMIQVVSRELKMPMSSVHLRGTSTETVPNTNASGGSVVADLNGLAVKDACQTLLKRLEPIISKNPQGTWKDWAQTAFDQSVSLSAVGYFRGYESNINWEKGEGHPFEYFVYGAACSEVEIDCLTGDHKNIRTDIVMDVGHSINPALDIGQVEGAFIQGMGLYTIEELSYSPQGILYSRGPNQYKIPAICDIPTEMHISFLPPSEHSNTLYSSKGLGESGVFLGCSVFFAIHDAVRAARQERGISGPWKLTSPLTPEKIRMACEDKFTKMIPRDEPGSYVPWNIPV

[13] = Drug excretion in feces of chimeric mouse transplanted with human hepatocytes at 3 mg/kg, iv as single dose; type: ADME, organism-based, Hepatocyte; design: dose 3 mg/kg, route intravenous; conditions: read-out: Drug excretion; outline: as §3
[14] = Drug excretion in urine of chimeric mouse transplanted with human hepatocytes at 3 mg/kg, iv as single dose; type: ADME, organism-based, Hepatocyte; design: dose 3 mg/kg, route intravenous; conditions: read-out: Drug excretion; outline: as §3
Mus musculus [15] = assay: Drug metabolism in plasma of chimeric mouse transplanted with human hepatocytes at 3 mg/kg, iv as single dose; type: ADME, organism-based, Hepatocyte; design: dose 3 mg/kg, route intravenous; outline: as §4
aldehyde oxidase [16] = target: T2, aldehyde oxidase (Homo sapiens, UniProt Q06278); assay: Activity of aldehyde oxidase in hepatocytes isolated from chimeric mouse transplanted with human hepatocytes assessed as enzyme-mediated drug metabolism measured as compound remaining at 10 uM after 2 hrs by LC/MS/MS analysis; type: ADME, cell-based, Hepatocyte; conditions: read-out: Stability; outline: as §2
T2 sequence (Q06278 whole entry): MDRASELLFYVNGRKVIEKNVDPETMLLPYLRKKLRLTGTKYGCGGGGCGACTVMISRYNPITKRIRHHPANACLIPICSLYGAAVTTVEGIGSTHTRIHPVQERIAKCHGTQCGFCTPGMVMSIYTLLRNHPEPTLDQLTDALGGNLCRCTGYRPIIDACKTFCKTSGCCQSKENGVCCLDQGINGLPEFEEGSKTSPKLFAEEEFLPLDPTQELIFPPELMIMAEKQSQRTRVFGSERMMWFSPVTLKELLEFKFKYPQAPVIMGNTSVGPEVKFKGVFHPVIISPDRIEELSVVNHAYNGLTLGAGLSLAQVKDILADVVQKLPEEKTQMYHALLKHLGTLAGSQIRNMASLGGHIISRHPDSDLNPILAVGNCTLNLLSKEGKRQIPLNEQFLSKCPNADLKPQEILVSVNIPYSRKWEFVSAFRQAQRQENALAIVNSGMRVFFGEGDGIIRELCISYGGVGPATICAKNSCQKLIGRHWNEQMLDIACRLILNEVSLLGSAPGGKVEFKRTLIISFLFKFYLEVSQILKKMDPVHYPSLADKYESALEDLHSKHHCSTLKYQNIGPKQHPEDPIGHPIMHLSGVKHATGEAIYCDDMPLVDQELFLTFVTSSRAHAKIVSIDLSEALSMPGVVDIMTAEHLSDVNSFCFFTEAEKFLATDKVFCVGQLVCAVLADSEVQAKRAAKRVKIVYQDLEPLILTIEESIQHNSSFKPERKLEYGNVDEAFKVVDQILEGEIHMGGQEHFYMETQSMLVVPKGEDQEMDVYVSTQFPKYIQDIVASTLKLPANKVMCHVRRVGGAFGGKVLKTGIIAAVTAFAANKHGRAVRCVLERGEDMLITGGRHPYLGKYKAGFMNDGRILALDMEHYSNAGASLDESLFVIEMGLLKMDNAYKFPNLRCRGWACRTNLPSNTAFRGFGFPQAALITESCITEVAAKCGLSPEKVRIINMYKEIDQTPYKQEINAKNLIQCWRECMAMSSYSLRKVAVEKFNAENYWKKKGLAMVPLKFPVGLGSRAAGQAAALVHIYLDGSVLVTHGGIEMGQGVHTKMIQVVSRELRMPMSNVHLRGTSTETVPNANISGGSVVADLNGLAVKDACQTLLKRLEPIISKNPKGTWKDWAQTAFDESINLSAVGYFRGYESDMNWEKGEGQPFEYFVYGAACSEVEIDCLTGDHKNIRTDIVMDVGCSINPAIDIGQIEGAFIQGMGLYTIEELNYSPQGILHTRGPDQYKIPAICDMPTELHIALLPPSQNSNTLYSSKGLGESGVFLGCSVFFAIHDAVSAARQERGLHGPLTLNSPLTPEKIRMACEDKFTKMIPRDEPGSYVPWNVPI

[17] = Retention time of the compound by UV/mass spectrometry; type: physicochemical
Outline: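 Retention time on Acquity BEH C18 column (1.7 µm, 2.1×100 mm). Mobile phase 5 mM ammonium formate with 5% acetonitrile against acetonitrile, at 0.2 mL/min. Gradient: 100:0 to 2.5 min, linear to 65:35 by 25 min, 10:90 to 27 min. Detection by UV at 254 nm and MS.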

[18] = Plasma protein binding in rat by equilibrium dialysis method; type: ADME, cell-free; conditions: read-out: PPB (converted)

- Cmax [1]: 253 ng/mL
- half-life [2]: 24 min
- half-life [3]: 48 min
- clearance [4]: 34 mL/min/kg
- clearance [5]: 70.7 mL/min/kg
- half-life [6]: 42 min
- hepatocyte CLint at 10 µM [7]: 5 µL/min/1e6 cells
- hepatocyte CLint at 10 µM [8]: 10 µL/min/1e6 cells
- dose excreted [9]: 1.1%
- dose excreted [10]: 0.1%
- Drug metabolism (Mus musculus [11]): metabolite_detected
- remaining at 2 h, 10 µM (aldehyde oxidase [12]): 58.4%
- dose excreted [13]: 0.1%
- dose excreted [14]: 0.1%
- Drug metabolism (Mus musculus [15]): metabolite_detected
- remaining at 2 h, 10 µM (aldehyde oxidase [16]): 27.5%
- Retention_time [17]: 20 min
- fraction unbound [18]: 0.246
SMILES: CC(C)n1nc(-c2cnc(N)nc2-c2ccccc2)ccc1=O

From ChEMBL document CHEMBL3526077, “Prediction of human metabolism of FK3453 by aldehyde oxidase using chimeric mice transplanted with human or rat hepatocytes” (Drug Metab Dispos, 2012)
